Laboratory results: ChEMBL document CHEMBL3872205, “Design, synthesis and evaluation of novel potent angiotensin II receptor 1 antagonists” (Eur J Med Chem, 2016)
Activity calls are given as the source filed them. The calls are words filed in the database; no cut-off is given here.

Experiments:
[1] = Displacement of 125I-Ang2 from AT1 receptor in SPF Sprague-Dawley rat vascular smooth muscle cell membranes after 150 mins by gamma counting method
In short: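 Primary aortic VSMCs from SPF Sprague-Dawley rats, obtained by explant culture in DMEM/10% FBS and identified by SM α-actin staining; passages 3–6. Whole cells (10^6/well) incubated with 125I-Ang II (diluted to 0.2 nM) and compound at final 10^-12–10^-6 M, 4 °C for 150 min. Washed, lysed in 0.1 M NaOH, γ-counted. IC50 from nonlinear fit of competition curves.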

Rattus norvegicus [2] = experiment: Antihypertensive activity in spontaneous hypertensive rat model assessed as reduction in mean blood pressure at 15 mg/kg, po measured up to 24 hrs; assay type: functional, organism-based
In short: (§1)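 Male SHRs (250 ± 20 g) were randomized, 6 per group. Compound was suspended in 0.5% sodium carboxymethyl cellulose and given orally; vehicle-only negative control. Mean blood pressure was calculated as (SBP − DBP)/3 + DBP from systolic and diastolic readings over the time course. Data are mean ± SD, with p < 0.05 taken as significant.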

Rattus norvegicus [3] = experiment: Antihypertensive activity in spontaneous hypertensive rat model assessed as reduction in mean blood pressure at 15 mg/kg, po after 3 hrs; assay type: functional; in short: as §1
Rattus norvegicus [4] = experiment: Antihypertensive activity in spontaneous hypertensive rat model assessed as reduction in mean blood pressure at 15 mg/kg, po after 12 hrs; assay type: functional, organism-based; in short: as §1

| Compound | IC50 [1] [nM] | Ki [1] [nM] | Activity (Rattus norvegicus [2]) | Activity (Rattus norvegicus [3]) [mmHg] | Activity (Rattus norvegicus [4]) |
| --- | --- | --- | --- | --- | --- |
| CCCCCC1=NC2(CCCC2)C(=O)N1Cc1cccc2c1ccn2-c1ccccc1-c1nnn[nH]1 | 6.15 | 4.67 | Active | – | – |
| CCCCCCC1=NC2(CCCC2)C(=O)N1Cc1ccc2c(ccn2-c2ccccc2-c2nnn[nH]2)c1 | 6.15 | 4.67 | – | – | – |
| CCCC1=NC2(CCCC2)C(=O)N1Cc1cccc2c1ccn2-c1ccccc1-c1nnn[nH]1 | 7.75 | 5.61 | Active | – | – |

More lines, in order of falling IC50 [1], values ahead:

| IC50 [1] [nM] | Compound | Ki [1] [nM] | Activity (Rattus norvegicus [2]) | Activity (Rattus norvegicus [3]) [mmHg] | Activity (Rattus norvegicus [4]) |
| --- | --- | --- | --- | --- | --- |
| 7.04 | CCCC1=NC2(CCCC2)C(=O)N1Cc1ccc2c(ccn2-c2ccccc2-c2nnn[nH]2)c1 | 5.07 | Active | – | – |
| 5.33 | CCCCCC1=NC2(CCCC2)C(=O)N1Cc1ccc2c(ccn2-c2ccccc2-c2nnn[nH]2)c1 | 3.42 | Active | – | – |
| 3.05 | CCCCC1=NC2(CCCC2)C(=O)N1Cc1cccc2c1ccn2-c1ccccc1-c1nnn[nH]1 | 2.21 | – | 40.57 | Active |
| 1.46 | CCCCC1=NC2(CCCC2)C(=O)N1Cc1ccc(-c2ccccc2-c2nnn[nH]2)cc1 [IRBESARTAN] | 1.05 | Active | – | – |
